Reference: ChEMBL document CHEMBL1629579, “Correlating echinocandin MIC and kinetic inhibition of fks1 mutant glucan synthases for Candida albicans: implications for interpretive breakpoints” (Antimicrob Agents Chemother, 2009)
Values after ≈ are worked out from the molar mass of the structure shown. Numbered stars: 1 amine (or outer) side, 2 acyl side, 3 side chain; on linkers, the order of the positions; unused ones are H or OH. Bridge positions count the residues as written; N and C are the ends. Square brackets hold non-standard residues; d marks the D form. Peptide text beside a SMILES is read from it. * marks the point of attachment. pTerphenylCO(4''-OnC5H11) = CCCCCOc1ccc(-c2ccc(-c3ccc(C(=O)*)cc3)cc2)cc1; Orn(4R-OH,5R-OH) = O=C([C@H](C[C@@H](O)[C@@H](O)N[*:3])N[*:1])[*:2]; hTyr(3S-OH,4S-OH) = N[C@H](C(=O)O)[C@H](O)[C@@H](O)c1ccc(O)cc1; Pro(3S-OH,4S-Me) = C[C@H]1CN[C@H](C(=O)O)[C@H]1O; Hyp = O=C(O)[C@@H]1C[C@@H](O)CN1

What was measured:
[1] = Inhibition of Candida albicans A15 1,3-beta-D-glucan synthase subunit FKS1p T1933Y mutant
How it was run: (§1)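 Enzyme is product-entrapped 1,3-β-D-glucan synthase, enriched from membranes of each strain grown at 37°C with shaking in YPD broth to early stationary phase. Filtration polymerization assay uses [3H]UDPG, started by adding enzyme and run 60 min at 25°C. Echinocandins are added as serial dilutions, with 1% DMSO controls for anidulafungin. IC50 is from a variable-slope sigmoidal fit; values are triplicate arithmetic means.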

[2] = test system: Candida albicans; assay: Activity at Candida albicans 194 1,3-beta-D-glucan synthase subunit FKS1p C1934T/G4082R mutant
How it was run: (§2)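 Product-entrapped 1,3-β-D-glucan synthase from cells grown in YPD at 37°C to early stationary phase. Wells held 50 mM HEPES pH 7.5, 10% glycerol, 1.5 mg/ml BSA, 25 mM KF, 1 mM EDTA, 25 μM GTP-γ-S, 1 μg enzyme and [3H]UDPG (0.015–2 mM). Reactions ran 60 min at 25°C. Vmax and Km came from Lineweaver-Burke plots, in triplicate.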

[3] = test system: Candida albicans; assay: Antimicrobial activity against Candida albicans A15-10 harboring FKS1 T1933C mutant gene and FKS1 hotspot1 S645P mutant gene by M27-A3 method; type: functional
How it was run: (§3)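 Broth microdilution per CLSI M27-A3 in RPMI 1640, done in triplicate on three separate days. Each strain was tested with and without 50% human serum. C. krusei ATCC 6258 and C. parapsilosis ATCC 22019 served as QC strains. Arithmetic means are reported, and geometric means were used for comparison.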

[4] = test system: Candida albicans; assay: Antimicrobial activity against Candida albicans 119 harboring FKS1 T1921C mutant gene and FKS1 hotspot1 F641L mutant gene by M27-A3 method; type: functional; how it was run: as §3
[5] = Inhibition of Candida albicans 2762 1,3-beta-D-glucan synthase subunit FKS1p T1922C mutant; how it was run: as §1
[6] = test system: Candida albicans; assay: Antimicrobial activity against Candida albicans A15-10 harboring FKS1 T1933C mutant gene and FKS1 hotspot1 S645P mutant by M27-A3 method in presence of 50% human serum; type: functional; how it was run: as §3
[7] = test system: Candida albicans; assay: Antimicrobial activity against Candida albicans 3107 by M27-A3 method; type: functional; how it was run: as §3
[8] = Inhibition of Candida albicans 119 1,3-beta-D-glucan synthase subunit FKS1p T1921C mutant
How it was run: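 Product-entrapped glucan synthase from YPD-grown cells (37°C, early stationary phase) in a filtration polymerization assay with [3H]UDPG. Echinocandin serial dilutions were added, with 1% DMSO in controls for anidulafungin. Reactions were started with enzyme, run 60 min at 25°C and stopped on ice. IC50 came from a variable-slope sigmoidal fit, in triplicate.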

[9] = Inhibition of Candida albicans 90 1,3-beta-D-glucan synthase subunit FKS1p G4082R mutant; how it was run: as §1
[10] = test system: Candida albicans; assay: Antimicrobial activity against Candida albicans 36082 by M27-A3 method in presence of 50% human serum; type: functional; how it was run: as §3
[11] = test system: Candida albicans; assay: Antimicrobial activity against Candida albicans 122 harboring FKS1 C1946A mutant gene and FKS1 hotspot1 P649H mutant gene by M27-A3 method in presence of 50% human serum; type: functional; how it was run: as §3
[12] = test system: Candida albicans; assay: Antimicrobial activity against Candida albicans A15 harboring FKS1 T1933Y mutant gene and FKS1 hotspot1 S645S/P mutant gene by M27-A3 method; type: functional; how it was run: as §3
[13] = test system: Candida albicans; assay: Antimicrobial activity against Candida albicans 2762 harboring FKS1 T1922C mutant gene and FKS1 hotspot1 F641S mutant gene by M27-A3 method in presence of 50% human serum; type: functional; how it was run: as §3
[14] = test system: Candida albicans; assay: Antimicrobial activity against Candida albicans 85 harboring FKS1 C1934T mutant gene and FKS1 hotspot1 S645F mutant gene by M27-A3 method; type: functional; how it was run: as §3
[15] = Inhibition of Candida albicans 5415 1,3-beta-D-glucan synthase subunit FKS1p T1933C mutant; how it was run: as §1
[16] = test system: Candida albicans; assay: Antimicrobial activity against Candida albicans 177 harboring FKS1 T1922C mutant gene and FKS1 hotspot1 F641S mutant gene by M27-A3 method in presence of 50% human serum; type: functional; how it was run: as §3
[17] = test system: Candida albicans; assay: Antimicrobial activity against Candida albicans 205 harboring FKS1 T1933C mutant gene and FKS1 hotspot1 S645P mutant gene by M27-A3 method in presence of 50% human serum; type: functional; how it was run: as §3
[18] = test system: Candida albicans; assay: Activity at Candida albicans 89 1,3-beta-D-glucan synthase subunit FKS1p C1934A mutant; how it was run: as §2
[19] = test system: Candida albicans; assay: Activity at Candida albicans 3795 1,3-beta-D-glucan synthase subunit FKS1p
How it was run: (§4)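 Glucan synthase from cells grown at 37°C with vigorous shaking to early stationary phase in YPD. Membrane enzyme enriched by product entrapment. Serial echinocandin dilutions; ANF controls held 1% DMSO. Reaction started by adding enzyme, run 60 min at 25°C in a filtration polymerization assay, stopped on ice. IC50 from a variable-slope sigmoidal fit; means of three repetitions on separate days.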

[20] = test system: Candida albicans; assay: Activity at Candida albicans 177 1,3-beta-D-glucan synthase subunit FKS1p T1922C mutant; how it was run: as §2
[21] = test system: Candida albicans; assay: Antimicrobial activity against Candida albicans 1002 by M27-A3 method; type: functional
How it was run: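 Broth microdilution per CLSI M27-A3 in RPMI 1640, with and without 50% human serum, in triplicate. C. krusei ATCC 6258 and C. parapsilosis ATCC 22019 served as quality-control strains. MIC reported as arithmetic mean of three repetitions on separate days.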

[22] = Inhibition of Candida albicans SC5314 1,3-beta-D-glucan synthase subunit FKS1p; how it was run: as §1
[23] = test system: Candida albicans; assay: Antimicrobial activity against Candida albicans 177 harboring FKS1 T1922C mutant gene and FKS1 hotspot1 F641S mutant gene by M27-A3 method; type: functional; how it was run: as §3
[24] = test system: Candida albicans; assay: Antimicrobial activity against Candida albicans 2762 harboring FKS1 T1922C mutant gene and FKS1 hotspot1 F641S mutant gene by M27-A3 method; type: functional; how it was run: as §3
[25] = test system: Candida albicans; assay: Antimicrobial activity against Candida albicans 149 harboring FKS1 G1942T mutant gene and FKS1 hotspot1 D648Y mutant gene by M27-A3 method; type: functional; how it was run: as §3
[26] = test system: Candida albicans; assay: Antimicrobial activity against Candida albicans 5415 harboring FKS1 T1933C mutant gene and FKS1 hotspot1 S645P mutant gene by M27-A3 method; type: functional; how it was run: as §3
[27] = test system: Candida albicans; assay: Antimicrobial activity against Candida albicans 122 harboring FKS1 C1946A mutant gene and FKS1 hotspot1 P649H mutant gene by M27-A3 method; type: functional; how it was run: as §3
[28] = Inhibition of Candida albicans 205 1,3-beta-D-glucan synthase subunit FKS1p T1933C mutant; how it was run: as §1
[29] = test system: Candida albicans; assay: Antimicrobial activity against Candida albicans 3795 by M27-A3 method in presence of 50% human serum; type: functional; how it was run: as §3
[30] = Inhibition of Candida albicans 3795 1,3-beta-D-glucan synthase subunit FKS1p; how it was run: as §1
[31] = test system: Candida albicans SC5314; assay: Activity at Candida albicans SC5314 1,3-beta-D-glucan synthase subunit FKS1p; how it was run: as §4

Q: With `CCCCCOc1ccc(-c2ccc(-c3ccc(C(=O)N[C@H]4C[C@@H](O)[C@@H](O)NC(=O)[C@@H]5[C@@H](O)[C@@H](C)CN5C(=O)[C@H]([C@@H](C)O)NC(=O)[C@H]([C@H](O)[C@@H](O)c5ccc(O)cc5)NC(=O)[C@@H]5C[C@@H](O)CN5C(=O)[C@H]([C@@H](C)O)NC4=O)cc3)cc2)cc1` [ANIDULAFUNGIN] ({pTerphenylCO(4''-OnC5H11)}-[Orn(4R-OH,5R-OH)]T[Hyp][hTyr(3S-OH,4S-OH)]T[Pro(3S-OH,4S-Me)]; lactam 1-C) as the compound, how does the IC50 [1] read?
A: 0.1287 µg/mL (≈ 0.113 µM)

Q: And the Km [2]?
A: 61 µM

Q: What about the Vmax [2] of the same compound?
A: 5.81 nmol/min

Q: What about the MIC [3] of the same compound?
A: 4 µg/mL (≈ 3.51 µM)

Q: And the MIC [4]?
A: 0.16 µg/mL (≈ 0.14 µM)

Q: And the IC50 [5]?
A: 1.085 µg/mL (≈ 0.952 µM)

Q: And the Ki [5]?
A: 4.48127 µg/mL (≈ 3.93 µM)

Q: What about the MIC [6] of the same compound?
A: 8 µg/mL

Q: And the MIC [7]?
A: 0.03 µg/mL (≈ 0.0263 µM)

Q: What about the IC50 [8] of the same compound?
A: 0.0113 µg/mL (≈ 0.00991 µM)

Q: What about the Ki [8] of the same compound?
A: 0.00677 µg/mL (≈ 0.00594 µM)

Q: What about the IC50 [9] of the same compound?
A: 0.0406 µg/mL (≈ 0.0356 µM)

Q: What about the Ki [9] of the same compound?
A: 0.0485 µg/mL (≈ 0.0425 µM)

Q: And the MIC [10]?
A: 0.12 µg/mL

Q: What about the MIC [11] of the same compound?
A: 8 µg/mL

Q: What about the MIC [12] of the same compound?
A: 0.5 µg/mL (≈ 0.438 µM)

Q: And the MIC [13]?
A: 4 µg/mL

Q: What about the MIC [14] of the same compound?
A: 2 µg/mL (≈ 1.75 µM)

Q: And the IC50 [15]?
A: 1.152 µg/mL (≈ 1.01 µM)

Q: And the Ki [15]?
A: 4.15411 µg/mL (≈ 3.64 µM)

Q: And the MIC [16]?
A: 4 µg/mL

Q: What about the MIC [17] of the same compound?
A: 8 µg/mL

Q: What about the Km [18] of the same compound?
A: 61 µM

Q: And the Vmax [18]?
A: 2.51 nmol/min

Q: And the Km [19]?
A: 88 µM

Q: What about the Vmax [19] of the same compound?
A: 6.63 nmol/min

Q: And the Km [20]?
A: 50 µM

Q: What about the Vmax [20] of the same compound?
A: 4.4 nmol/min

Q: What about the MIC [21] of the same compound?
A: 0.06 µg/mL (≈ 0.0526 µM)

Q: What about the IC50 [22] of the same compound?
A: 0.00089 µg/mL (≈ 0.000781 µM)

Q: What about the Ki [22] of the same compound?
A: 0.00133 µg/mL (≈ 0.00117 µM)

Q: What about the MIC [23] of the same compound?
A: 0.83 µg/mL (≈ 0.728 µM)

Q: What about the MIC [24] of the same compound?
A: 1 µg/mL (≈ 0.877 µM)

Q: And the MIC [25]?
A: 0.83 µg/mL (≈ 0.728 µM)

Q: What about the MIC [26] of the same compound?
A: 2 µg/mL (≈ 1.75 µM)

Q: And the MIC [27]?
A: 0.67 µg/mL (≈ 0.588 µM)

Q: And the IC50 [28]?
A: 0.989 µg/mL (≈ 0.867 µM)

Q: What about the Ki [28] of the same compound?
A: 3.2231 µg/mL (≈ 2.83 µM)

Q: And the MIC [29]?
A: 0.44 µg/mL

Q: What about the IC50 [30] of the same compound?
A: 0.00676 µg/mL (≈ 0.00593 µM)

Q: What about the Ki [30] of the same compound?
A: 0.0167 µg/mL (≈ 0.0146 µM)

Q: What about the Km [31] of the same compound?
A: 125 µM

Q: And the Vmax [31]?
A: 6.72 nmol/min
